Compound activity from PubChem BioAssay.
An excerpt weighted towards active compounds, which were near 2% of everything screened.
CHRM5 antagonist = CHRM5 antagonism in calcium assay | P08912 | CHO-hM5 cells, Fluo-8 calcium fluorescence, ACh EC80 | inhibition, % at 3 µM | 360,000 tested, 0.59% active;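 active = inhibition above a per-plate cutoff, the mean of that plate's test compounds plus 3 SD, cut at about 27% in these data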
Target sequence (P08912 whole entry, looked up): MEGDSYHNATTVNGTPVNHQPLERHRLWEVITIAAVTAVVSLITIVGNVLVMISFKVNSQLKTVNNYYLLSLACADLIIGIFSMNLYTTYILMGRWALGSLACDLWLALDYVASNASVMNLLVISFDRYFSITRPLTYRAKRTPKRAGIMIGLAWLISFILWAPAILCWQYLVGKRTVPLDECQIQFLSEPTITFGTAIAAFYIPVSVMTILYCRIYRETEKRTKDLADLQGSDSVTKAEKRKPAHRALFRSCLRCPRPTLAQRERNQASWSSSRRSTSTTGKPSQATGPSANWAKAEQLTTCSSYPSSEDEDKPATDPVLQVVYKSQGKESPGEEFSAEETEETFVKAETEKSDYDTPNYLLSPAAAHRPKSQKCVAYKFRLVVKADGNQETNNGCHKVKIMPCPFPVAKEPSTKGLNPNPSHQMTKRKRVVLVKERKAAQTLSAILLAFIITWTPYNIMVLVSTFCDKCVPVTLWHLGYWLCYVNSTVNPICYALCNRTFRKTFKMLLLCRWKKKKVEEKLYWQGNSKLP
M5 PAM = potentiates acetylcholine response at human M5 receptor | CHO-K1 hM5, Fluo-8 calcium, ACh EC20 PAM; 0% = ACh EC20, 100% = ACh EC100 | activation, % at 3 µM | 360,000 tested, 0.3% active | AID 624038;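 active = activation above the run cutoff, the mean activation of all test compounds plus 3 SD, cut at about 18% in these data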
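System: CHO-K1 hM5 cells. Reagent: acetylcholine, EC20 level. Compound dosing: single dose, 3 µM nominal final test concentration. Timing: Post-acetylcholine fluorescence recording 140 s. Detection: Fluo-8 calcium fluorescence. Read-out: % activation, ACh-normalized. Benchmarks: ACh EC20 and EC100 wells. Repeats: singlicate, one well per test compound.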
M1 PAM = potentiates human M1 receptor response to acetylcholine | 360,000 tested, 0.088% active | CHO-K1 hM1, Fluo-8 calcium fluorescence, ACh EC20; 0% = ACh EC20, 100% = maximal ACh | AID 588819 | P11229 | activation, % at 3 µM; in the data active = activation above about 19%, passing the limit was not always enough
CHRM1 antagonist = human CHRM1 antagonism; P11229; CHO-K1 hM1, Fluo-8 calcium fluorescence, ACh EC80 antagonist; inhibition, % at 3 µM; 360,000 tested, 1.3% active; AID 588852;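 active = percent inhibition above its own plate's cutoff, namely the mean of that plate's compound wells plus 3 SD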;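 also: peak over basal fluorescence ratio during 140 s after agonist addition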
M5 ag = CHRM5 agonism in calcium assay. activation, % at 3 µM. 360,000 tested, 0.19% active. CHO-K1 hM5 cells, Fluo-8 calcium fluorescence; 0% DMSO wells, 100% maximal acetylcholine response;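 active = activation above the run's mean over test compounds plus 3 SD, cut at about 23% in these data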;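 also: signal is peak over basal fluorescence ratio across the kinetic read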
M1 ag = agonists of human M1 muscarinic receptor; P11229; AID 588814; CHO-K1 hM1, Fluo-8 calcium fluorescence, agonist mode; 0% DMSO, 100% acetylcholine EC100; 360,000 tested, 0.33% active; activation, % at 3 µM;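 active = activation above the run's mean compound activation plus 3 SD, cut at about 16% in these data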;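 also: peak over basal fluorescence ratio within a 140 s kinetic read after compound addition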
Each line names hits and unclear results; the compound was inactive in the other large screens.

CC1CCN(c2ccc3c(c2)S(=O)(=O)c2cccc(C(=O)NCc4cccc(F)c4)c2C3=O)CC1	none
CCN=C1SC(CC(=O)Nc2ccc(C(F)(F)F)cc2)C(=O)N1CC (stereo not given)	CHRM1 antagonist 33
CCN1CCN(c2ncnc3c2cnn3-c2ccccc2)CC1	none
CCc1nc2c(OCc3ccccc3C(=O)OC)cccn2c1N(C)C(=O)c1cccs1	none
Nc1nccc(N2CCCCC2)n1	none
Cc1ccc(-n2c(SCC(N)=O)nnc2-c2ccc(S(=O)(=O)N3CCCCC3)cc2)c(C)c1	CHRM1 antagonist 91
Cc1ccc(COc2ccc(CNCCCN3CCCCCC3=O)cc2)cc1	CHRM1 antagonist 46
O=[N+]([O-])c1cc([N+](=O)[O-])c(Oc2cccc3ccccc23)cc1NN1CCCCC1	M1 PAM 30
O=c1ccc2ccc(O)cc2o1	none
COc1cccc(CN2CCNC(=O)C2CC(=O)N(C)CC2CCOCC2)c1OC (stereo not given)	none
CON(C)C(=O)CC(CN(Cc1ccccc1)C(=O)OC(C)(C)C)c1ccc(Cl)cc1 (stereo not given)	none
COC[C@@H]1CCCN1c1ccc2c(c1)O[C@@H](COCc1ccccc1)CN([C@H](C)c1ccccc1)S2(=O)=O	none (no result: M1 PAM, CHRM1 antagonist, M1 ag)
COCOc1cccc(CN2CCC2(C)C(=O)Nc2ccc(C)c(O)c2)c1 (stereo not given)	none
O=C1C(=O)c2cccnc2-c2ncccc21	none
CCC(C)(C)c1ccc(OCCCC[n+]2cccc(C)c2)c(C(C)(C)CC)c1	CHRM5 antagonist 28, CHRM1 antagonist 25
N#Cc1ccc(CN2CCN(C(=O)CNC(=O)Cc3cccc4ccccc34)CC2)cc1	M1 ag 23
CN(CC(=O)NCc1ccco1)C(=O)C1CC(=O)N(c2ccc3c(c2)OCCO3)C1 (stereo not given)	M1 PAM 28
CCn1c(C)nc2cc(S(=O)(=O)C(F)(F)C(F)C(F)(F)F)ccc21 (stereo not given)	CHRM5 antagonist 27
O=C(C(=O)c1cc(Br)ccc1O)c1cc(Br)ccc1O	none
Cc1nc2ccc(S(=O)(=O)CCC(=O)NCc3ccc(Cl)cc3)cc2s1	none
Cc1cc(/C=C(\C#N)C(N)=O)c(C)n1-c1ccc(N2CCOCC2)c([N+](=O)[O-])c1	M5 ag 29, M1 ag 34
CN(C)c1cccc(NC(=O)C2Cc3c(-c4cccnc4)ccnc3O2)c1 (stereo not given)	none
c1ccc(CN2CCC(Nc3ncnc4sccc34)CC2)cc1	none
CCCCOc1ccc(C(=O)Nc2ccc(N3CCN(C)CC3)cc2)cc1	none
O=C(NCCNC(=O)Nc1ccc(Cl)cc1)Nc1ccc(Cl)cc1	none
CCc1ccc(NC(=O)CSc2nc(=O)n(CCCN(C)C)c3c2CCC3)cc1	CHRM5 antagonist 31
CN1C(=S)SC(C)(NO)C1(C)C (stereo not given)	M1 PAM 26
CCN(CCCC(=O)c1ccc(F)cc1)CCc1ccccc1	CHRM1 antagonist 59
Cc1c(NC(=S)NC(=O)c2ccc(Cl)cc2)c(=O)n(-c2ccccc2)n1C	none
OC(CCN1CCCC1)(c1ccccc1)C1CCCCC1 (stereo not given)	CHRM5 antagonist 99, CHRM1 antagonist 97
Cc1cc(C)cc(OCC(=O)Nc2ccc(N3CCN(C(=O)c4ccco4)CC3)cc2)c1	CHRM1 antagonist 33
O=C(O)C1c2ccccc2C(=O)N(Cc2ccc(F)cc2)C1c1ccncc1 (stereo not given)	M5 PAM 27
OC(c1cc(-c2ccc(C(F)(F)F)cc2)nc(C(F)(F)F)c1)C1CCCCN1 (stereo not given)	M1 ag 16
O=C(c1ccncc1)N1CCN(CCc2ccccc2)CC1	none
COc1ccc(CNC(=O)C2CCN(S(=O)(=O)c3ccc(N4CCCC4=O)cc3)CC2)cc1	none
O=[N+]([O-])c1ccc(C[n+]2ccc(Cc3ccccc3)cc2)cc1	CHRM1 antagonist 28
Cc1nnsc1SCCNC(=O)Nc1ccc(Cl)cc1	CHRM5 antagonist 32, CHRM1 antagonist 37
CC(=O)NC1CC2CCCC(C1)N2C(=O)Nc1cccc(Cl)c1 (stereo not given)	none
O=C(c1ccc(NS(=O)(=O)c2ccc(F)cc2)cc1)N1CCCCC1	none
Cn1c(SCC(N)=O)nnc1-c1ccc(S(=O)(=O)N2CCCC2)cc1	none
COc1ccccc1-c1cnc(C(O)c2ccc(Cl)c(Cl)c2)[nH]1 (stereo not given)	none
CC(=O)Nc1ccc(CN2CCCC(C(=O)c3cccc(C(F)(F)F)c3)C2)cc1 (stereo not given)	CHRM1 antagonist 64
O=C(NNC(=S)NC(=O)c1ccc(Br)cc1)c1cccc([N+](=O)[O-])c1	M1 ag 35
COC(=O)c1cc2c(ccn2-c2ccc(F)cc2)n1Cc1cccc(OC)c1	none
CCN(CC)S(=O)(=O)c1cccc(C(=O)N/N=C/c2ccc(O)c(O)c2O)c1	M1 PAM 26
Cc1cc(C)nc(/N=C(\N)Nc2ccc(OCc3ccccc3)cc2)n1	CHRM5 antagonist 96, CHRM1 antagonist 89, M5 ag 63, M1 ag 70
CC(=O)c1ccccc1Oc1cc(NN2CCCCC2)c([N+](=O)[O-])cc1[N+](=O)[O-]	CHRM1 antagonist 36
O=C(Nc1ccc(Cl)c([N+](=O)[O-])c1)C(Sc1ccccc1)c1ccccc1 (stereo not given)	CHRM5 antagonist 30
Cn1c(NCc2cccnc2)nc2cc(-c3cccc(C(F)(F)F)c3)sc2c1=O	none
Cc1ccc(-n2nnnc2Sc2ccc(S(=O)(=O)NCCN(C)C)cc2[N+](=O)[O-])cc1	CHRM1 antagonist 86
CSc1ccc2c(c1)C(N1CCN(C)CC1)Cc1ccccc1S2 (stereo not given)	CHRM5 antagonist 70, CHRM1 antagonist 79
COC(=O)[C@@]1(Sc2ccc(C)cc2)CC(=O)N(C(=O)CCc2ccccc2)[C@@H]1c1ccccc1	none (no result: M1 PAM, CHRM1 antagonist, M1 ag)
Cc1cccc(NC(=O)C(=O)C2C(=O)Nc3ccccc32)c1 (stereo not given)	M5 PAM 19
CNC(=O)CN(c1ccc(C23CC4CC(CC(C4)C2)C3)cc1)S(C)(=O)=O	none
Cc1c(C(C)C)c(=O)n(-c2ccc(S(=O)(=O)NC3CCCCC3)cc2)n1C	CHRM5 antagonist 30
CCC(C(=O)NCc1ccccc1)n1c(C2CCN(C(C)=O)CC2)nc2ccccc21 (stereo not given)	none (no result: M1 PAM, CHRM1 antagonist, M1 ag)
S=C(NCCCc1cnc[nH]1)NCCCN(Cc1ccc(Cl)cc1)c1ccc(Br)cn1	none
Cc1ccoc1C(=O)N1CCCC(CO)(Cc2ccc(F)cc2)C1 (stereo not given)	none
O=C(CN1C(=O)NC2(CCCC2)C1=O)NNC(=O)c1ccc(Br)cc1	M1 PAM 30
Nn1cnc2c(c1=O)C1(CCCCC1)Cc1ccccc1-2	none
